Experimental data published in ChEMBL document CHEMBL5620437, “Discovery of Conformationally Constrained ALK2 Inhibitors” (J Med Chem, 2024).
Activity calls are given as the source filed them. The calls are words filed in the database; no cut-off is given here.

Columns and labels:
[1] = Ratio of drug concentration in brain to plasma in NOD-SCID mouse brain at 10 mg/kg, po measured at 4 hrs by LC-MS/MS analysis; format: ADME, organism-based; conditions: read-out: BPR
Method in brief: (§1)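 Male NOD-SCID mice dosed orally at 10 mg/kg. Plasma and brain concentrations of parent and demethylated metabolites measured at 2 and 4 h. Kp = Cbrain/Cplasma at 4 h.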

[2] = Drug concentration in NOD-SCID mouse plasma at 10 mg/kg, po measured at 4 hrs by LC-MS/MS analysis; format: ADME, organism-based; method in brief: as §1
[3] = Drug concentration in NOD-SCID mouse plasma at 25 mg/kg, po measured at 2 hrs by LC-MS/MS analysis; format: ADME, organism-based
Method in brief: (§2)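 Male NOD-SCID mice given 25 mg/kg orally in 5% DMSO, 47.5% PEG, 47.5% deionized water with 10% Tween80. Plasma drug levels measured at 0.5, 1, 2, 6 and 24 h; demethylated metabolites also quantified.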

[4] = Metabolic stability in CD-1 mouse liver microsome at 1 uM in presence of NADPH-regeneration system incubated for 60 mins by LC/MS analysis; format: ADME; conditions: liver microsomes, read-out: Stability
Method in brief: (§3)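 Compound 1 μM final (0.1% DMSO) in 0.1 M potassium phosphate pH 7.4 with male CD-1 mouse or pooled human liver microsomes at 0.5 mg/mL protein plus NADPH-regeneration mix. Sampled at 0 and 60 min at 37 °C, in duplicate. Parent remaining by LC/MS peak area.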

[5] = Drug concentration in NOD-SCID mouse plasma at 25 mg/kg, po measured at 0.5 hrs by LC-MS/MS analysis; format: ADME, organism-based; method in brief: as §2
[6] = Metabolic stability in human liver microsome at 1 uM in presence of NADPH-regeneration system incubated for 60 mins by LC/MS analysis; format: ADME; conditions: liver microsomes, read-out: Stability; method in brief: as §3
[7] = Apparent permeability across basolateral to apical side in human Caco-2 cells incubated for 2 hrs by LC/MS analysis; format: ADME, cell-based
Method in brief: (§4)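 Caco-2 (C2BBE1) cells seeded 40,000/well on 1.0 μm PET inserts, grown 21–22 days; HBSS with 10 mM HEPES, 15 mM glucose, pH 7.4. Compound 5 μM in donor (0.1% DMSO), receiver with 1% BSA; 2 h at 37 °C shaking. Metoprolol, atenolol, Lucifer yellow, digoxin controls. LC/MS peak areas; two technical replicates; efflux ratio = Papp B-A / Papp A-B.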

[8] = Apparent permeability across apical to basolateral side in human Caco-2 cells incubated for 2 hrs by LC/MS analysis; format: ADME, cell-based; method in brief: as §4
Activin receptor type-1 [9] = biological target: T1, Activin receptor type-1 (Homo sapiens, UniProt Q04771); test: Inhibition of N-terminal GST-his6 tagged human recombinant ALK2 (145 to 509 residues) expressed in Sf9 insect cells in presence of ATP by radiometric kinase assay
T1 sequence (Q04771 whole entry): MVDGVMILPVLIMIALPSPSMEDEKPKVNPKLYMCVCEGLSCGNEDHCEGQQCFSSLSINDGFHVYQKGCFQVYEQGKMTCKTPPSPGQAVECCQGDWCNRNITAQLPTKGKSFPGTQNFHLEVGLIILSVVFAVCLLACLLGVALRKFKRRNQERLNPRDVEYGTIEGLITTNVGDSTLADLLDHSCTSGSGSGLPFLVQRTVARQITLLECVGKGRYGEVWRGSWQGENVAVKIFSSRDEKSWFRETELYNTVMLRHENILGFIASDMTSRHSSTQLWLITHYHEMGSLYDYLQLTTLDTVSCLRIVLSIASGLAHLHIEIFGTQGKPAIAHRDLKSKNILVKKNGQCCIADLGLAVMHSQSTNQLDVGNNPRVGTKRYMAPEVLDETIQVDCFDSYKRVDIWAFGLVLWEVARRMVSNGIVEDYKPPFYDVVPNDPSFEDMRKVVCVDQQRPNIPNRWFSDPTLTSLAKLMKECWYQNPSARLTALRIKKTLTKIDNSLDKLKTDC

[10] = Drug concentration in NOD-SCID mouse plasma at 10 mg/kg, po measured at 2 hrs by LC-MS/MS analysis; format: ADME, organism-based; method in brief: as §1
[11] = Drug concentration in NOD-SCID mouse brain at 10 mg/kg, po measured at 4 hrs by LC-MS/MS analysis; format: ADME, organism-based; conditions: read-out: Ct; method in brief: as §1
Activin receptor type-1 [12] = biological target: T1, Activin receptor type-1; test: Inhibition of ALK2 in human HEK293 cells using NanoGlo as substrate incubated for 2 hrs by NanoBRET assay; format: cell-based
[13] = Dissociation constant, pKa of compound; format: physicochemical
[14] = Drug concentration in NOD-SCID mouse plasma at 25 mg/kg, po measured at 1 hrs by LC-MS/MS analysis; format: ADME, organism-based; method in brief: as §2
[15] = Drug concentration in NOD-SCID mouse plasma at 25 mg/kg, po measured at 6 hrs by LC-MS/MS analysis; format: ADME, organism-based; method in brief: as §2
[16] = Drug concentration in NOD-SCID mouse plasma at 25 mg/kg, po measured at 24 hrs by LC-MS/MS analysis; format: ADME, organism-based; method in brief: as §2
[17] = Drug concentration in NOD-SCID mouse brain at 10 mg/kg, po measured at 2 hrs by LC-MS/MS analysis; format: ADME, organism-based; conditions: read-out: Ct; method in brief: as §1
[18] = biological target: TRAF2 and NCK-interacting protein kinase (Homo sapiens) (UniProt Q9UKE5); test: Inhibition of human recombinant TNIK (1 to 367 residues) using RLGRDKYKTLRQI as substrate incubated for 40 mins by scintillation based radiometric LeadHunter assay
Sequence of TRAF2 and NCK-interacting protein kinase (Homo sapiens) (Q9UKE5 whole entry, looked up, the tested form may be a part): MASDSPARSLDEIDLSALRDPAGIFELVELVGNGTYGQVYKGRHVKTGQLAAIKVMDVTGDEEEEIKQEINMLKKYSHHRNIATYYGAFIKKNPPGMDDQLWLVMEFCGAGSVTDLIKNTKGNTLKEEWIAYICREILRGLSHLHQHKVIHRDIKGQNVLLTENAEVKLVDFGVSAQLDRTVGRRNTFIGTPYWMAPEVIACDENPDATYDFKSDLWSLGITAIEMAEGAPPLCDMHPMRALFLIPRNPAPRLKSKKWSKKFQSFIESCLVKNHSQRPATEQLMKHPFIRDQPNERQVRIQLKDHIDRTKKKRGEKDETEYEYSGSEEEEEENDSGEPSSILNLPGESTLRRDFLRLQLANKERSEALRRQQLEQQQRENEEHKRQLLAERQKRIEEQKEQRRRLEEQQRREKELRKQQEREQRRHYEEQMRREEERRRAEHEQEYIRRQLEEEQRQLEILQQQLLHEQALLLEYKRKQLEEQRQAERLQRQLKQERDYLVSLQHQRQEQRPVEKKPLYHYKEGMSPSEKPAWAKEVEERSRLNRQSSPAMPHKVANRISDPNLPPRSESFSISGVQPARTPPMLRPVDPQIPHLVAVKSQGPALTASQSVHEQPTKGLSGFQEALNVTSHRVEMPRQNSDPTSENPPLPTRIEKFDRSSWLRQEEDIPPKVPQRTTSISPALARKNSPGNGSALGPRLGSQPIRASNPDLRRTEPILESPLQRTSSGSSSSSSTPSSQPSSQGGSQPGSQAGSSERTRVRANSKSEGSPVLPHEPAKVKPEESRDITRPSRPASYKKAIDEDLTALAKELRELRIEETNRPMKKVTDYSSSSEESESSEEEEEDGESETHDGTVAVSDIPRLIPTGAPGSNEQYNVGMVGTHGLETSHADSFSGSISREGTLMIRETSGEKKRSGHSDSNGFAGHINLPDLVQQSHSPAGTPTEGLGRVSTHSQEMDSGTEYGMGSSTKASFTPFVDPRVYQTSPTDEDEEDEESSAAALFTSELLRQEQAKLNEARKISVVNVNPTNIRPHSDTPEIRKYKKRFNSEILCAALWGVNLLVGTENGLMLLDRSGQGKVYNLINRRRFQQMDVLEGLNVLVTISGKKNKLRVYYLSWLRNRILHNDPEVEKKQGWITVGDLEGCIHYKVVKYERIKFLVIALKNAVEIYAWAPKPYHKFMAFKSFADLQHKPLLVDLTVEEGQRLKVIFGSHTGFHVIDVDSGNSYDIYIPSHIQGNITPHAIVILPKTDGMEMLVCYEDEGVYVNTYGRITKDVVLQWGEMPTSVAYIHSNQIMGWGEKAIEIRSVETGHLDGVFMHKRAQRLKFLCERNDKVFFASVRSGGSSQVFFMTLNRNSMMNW

[19] = biological target: Receptor-interacting serine/threonine-protein kinase 2 (Homo sapiens) (UniProt O43353); test: Inhibition of human recombinant RIPK2 (1 to 299 residues) incubated for 120 mins in presence of ATP by scintillation based radiometric LeadHunter assay
[20] = test system: Epidermal growth factor receptor (Homo sapiens), P00533 [L861Q]; test: Inhibition of human EGFR L861Q mutant (696 to end residues) using poly Glu as substrate incubated for 40 mins by scintillation based radiometric LeadHunter assay
Sequence of Epidermal growth factor receptor (Homo sapiens), P00533 [L861Q] (P00533 whole entry L861Q, the tested form may be a part): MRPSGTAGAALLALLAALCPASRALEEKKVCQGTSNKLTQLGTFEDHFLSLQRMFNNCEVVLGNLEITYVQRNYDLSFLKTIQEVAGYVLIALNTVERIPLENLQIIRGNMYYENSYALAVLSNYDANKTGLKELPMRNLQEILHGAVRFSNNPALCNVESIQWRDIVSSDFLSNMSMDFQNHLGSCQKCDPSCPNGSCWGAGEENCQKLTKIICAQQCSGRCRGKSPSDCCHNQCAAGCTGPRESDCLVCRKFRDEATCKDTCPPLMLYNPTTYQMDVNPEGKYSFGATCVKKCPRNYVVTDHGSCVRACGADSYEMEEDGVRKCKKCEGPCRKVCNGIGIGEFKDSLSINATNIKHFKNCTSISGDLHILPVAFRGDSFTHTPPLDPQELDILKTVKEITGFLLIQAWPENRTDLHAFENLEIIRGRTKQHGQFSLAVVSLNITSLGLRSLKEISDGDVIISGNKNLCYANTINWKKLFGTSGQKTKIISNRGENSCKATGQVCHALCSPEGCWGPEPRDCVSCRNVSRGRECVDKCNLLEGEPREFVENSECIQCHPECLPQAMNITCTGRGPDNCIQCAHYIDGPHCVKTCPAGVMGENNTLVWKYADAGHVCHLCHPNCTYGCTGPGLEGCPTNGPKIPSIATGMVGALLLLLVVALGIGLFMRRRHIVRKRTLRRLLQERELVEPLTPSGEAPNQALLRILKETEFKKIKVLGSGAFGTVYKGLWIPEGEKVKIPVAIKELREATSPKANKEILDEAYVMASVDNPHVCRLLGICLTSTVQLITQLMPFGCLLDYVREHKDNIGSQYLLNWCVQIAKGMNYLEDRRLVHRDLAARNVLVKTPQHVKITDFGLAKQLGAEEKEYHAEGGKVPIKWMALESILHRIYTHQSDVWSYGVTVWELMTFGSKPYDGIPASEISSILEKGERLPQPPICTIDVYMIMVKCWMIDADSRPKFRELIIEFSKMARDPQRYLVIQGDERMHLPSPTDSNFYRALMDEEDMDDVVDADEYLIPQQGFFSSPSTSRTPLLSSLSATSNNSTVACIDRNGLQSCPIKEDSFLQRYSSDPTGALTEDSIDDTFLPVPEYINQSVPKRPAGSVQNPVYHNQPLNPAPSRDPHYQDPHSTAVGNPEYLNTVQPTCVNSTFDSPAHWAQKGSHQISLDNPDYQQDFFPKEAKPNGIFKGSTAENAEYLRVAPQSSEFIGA

[21] = biological target: Epithelial discoidin domain-containing receptor 1 (Homo sapiens) (UniProt Q08345); test: Inhibition of human recombinant DDR1 (492 to end residues) using KKKSPGEYVNIEF as substrate incubated for 40 mins by scintillation based radiometric LeadHunter assay
Sequence of Epithelial discoidin domain-containing receptor 1 (Homo sapiens) (Q08345 whole entry, the tested form may be a part): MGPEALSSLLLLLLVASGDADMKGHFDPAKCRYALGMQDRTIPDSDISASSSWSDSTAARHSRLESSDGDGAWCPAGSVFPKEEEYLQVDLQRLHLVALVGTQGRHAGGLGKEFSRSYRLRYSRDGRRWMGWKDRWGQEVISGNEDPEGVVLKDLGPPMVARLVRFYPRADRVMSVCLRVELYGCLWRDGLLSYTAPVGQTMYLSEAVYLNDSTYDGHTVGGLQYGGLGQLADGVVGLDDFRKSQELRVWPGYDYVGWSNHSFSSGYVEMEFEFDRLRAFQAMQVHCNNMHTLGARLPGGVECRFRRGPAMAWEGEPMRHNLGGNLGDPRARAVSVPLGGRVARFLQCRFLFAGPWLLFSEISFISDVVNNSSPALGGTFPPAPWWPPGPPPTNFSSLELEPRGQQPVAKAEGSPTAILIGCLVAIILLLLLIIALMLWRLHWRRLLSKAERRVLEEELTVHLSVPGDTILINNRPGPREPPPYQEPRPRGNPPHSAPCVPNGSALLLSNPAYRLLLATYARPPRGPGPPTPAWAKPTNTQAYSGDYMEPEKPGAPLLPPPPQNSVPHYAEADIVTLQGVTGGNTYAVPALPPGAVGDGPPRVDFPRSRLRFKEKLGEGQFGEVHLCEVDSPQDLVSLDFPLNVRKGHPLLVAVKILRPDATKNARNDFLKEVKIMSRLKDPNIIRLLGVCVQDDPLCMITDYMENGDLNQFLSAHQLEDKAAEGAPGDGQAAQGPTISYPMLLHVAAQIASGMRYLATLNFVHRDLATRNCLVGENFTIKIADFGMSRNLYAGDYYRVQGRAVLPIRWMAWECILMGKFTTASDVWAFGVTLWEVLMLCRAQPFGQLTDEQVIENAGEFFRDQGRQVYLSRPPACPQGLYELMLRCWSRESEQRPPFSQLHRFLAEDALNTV

[22] = biological target: Protein-tyrosine kinase 6 (Homo sapiens) (UniProt Q13882); test: Inhibition of full length human recombinant BRK using poly Glu as substrate incubated for 40 mins by scintillation based radiometric LeadHunter assay
[23] = biological target: Tyrosine-protein kinase Lyn (Homo sapiens) (UniProt P07948); test: Inhibition of full length human recombinant LYN (1 to 367 residues) using poly Glu as substrate incubated for 40 mins by scintillation based radiometric LeadHunter assay
[24] = test system: Epidermal growth factor receptor (Homo sapiens), P00533 [L858R]; test: Inhibition of human EGFR L858R mutant (696 to end residues) using poly Glu as substrate incubated for 40 mins by scintillation based radiometric LeadHunter assay
Sequence of Epidermal growth factor receptor (Homo sapiens), P00533 [L858R] (P00533 whole entry L858R, the tested form may be a part): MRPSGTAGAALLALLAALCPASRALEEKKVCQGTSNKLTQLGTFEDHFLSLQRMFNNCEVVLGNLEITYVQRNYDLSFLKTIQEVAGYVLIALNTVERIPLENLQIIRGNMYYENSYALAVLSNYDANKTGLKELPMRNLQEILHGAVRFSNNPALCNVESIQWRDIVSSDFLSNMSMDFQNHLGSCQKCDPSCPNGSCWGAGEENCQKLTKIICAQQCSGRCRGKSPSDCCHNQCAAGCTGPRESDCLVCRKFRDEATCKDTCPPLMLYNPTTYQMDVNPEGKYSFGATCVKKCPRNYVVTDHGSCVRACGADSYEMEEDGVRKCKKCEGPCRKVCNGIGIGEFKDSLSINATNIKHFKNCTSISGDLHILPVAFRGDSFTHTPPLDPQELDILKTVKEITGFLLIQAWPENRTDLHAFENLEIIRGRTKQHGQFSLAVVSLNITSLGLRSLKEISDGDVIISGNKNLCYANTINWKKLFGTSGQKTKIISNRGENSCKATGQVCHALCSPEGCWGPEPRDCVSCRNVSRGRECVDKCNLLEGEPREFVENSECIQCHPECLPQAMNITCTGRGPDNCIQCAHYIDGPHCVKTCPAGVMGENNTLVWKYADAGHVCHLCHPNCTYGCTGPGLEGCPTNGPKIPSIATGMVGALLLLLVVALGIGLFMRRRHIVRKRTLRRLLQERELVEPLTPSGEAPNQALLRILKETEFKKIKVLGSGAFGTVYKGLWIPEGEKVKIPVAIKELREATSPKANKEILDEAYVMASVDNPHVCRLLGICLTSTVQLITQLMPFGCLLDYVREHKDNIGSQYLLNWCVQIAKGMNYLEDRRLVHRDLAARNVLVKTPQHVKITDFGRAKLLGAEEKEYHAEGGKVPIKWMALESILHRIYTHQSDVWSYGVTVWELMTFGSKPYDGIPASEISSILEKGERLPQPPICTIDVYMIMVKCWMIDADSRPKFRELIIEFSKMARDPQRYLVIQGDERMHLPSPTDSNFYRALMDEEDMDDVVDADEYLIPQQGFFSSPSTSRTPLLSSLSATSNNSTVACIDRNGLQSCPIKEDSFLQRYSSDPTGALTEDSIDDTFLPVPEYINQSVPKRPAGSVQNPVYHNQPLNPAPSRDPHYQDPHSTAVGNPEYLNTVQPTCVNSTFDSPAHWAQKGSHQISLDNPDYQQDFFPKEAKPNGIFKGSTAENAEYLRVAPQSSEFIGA

[25] = biological target: Epithelial discoidin domain-containing receptor 1 (Homo sapiens) (UniProt Q08345); test: Inhibition of human recombinant DDR1 (492 to end residues) using KKKSPGEYVNIEF as substrate at 1 uM incubated for 40 mins by scintillation based radiometric LeadHunter assay relative to control
[26] = biological target: TRAF2 and NCK-interacting protein kinase (Homo sapiens) (UniProt Q9UKE5); test: Inhibition of human recombinant TNIK (1 to 367 residues) using RLGRDKYKTLRQI as substrate at 1 uM incubated for 40 mins by scintillation based radiometric LeadHunter assay relative to control

| SMILES | Kp at 4 h [1] | concentration at 4 h [2] [nM] | concentration at 2 h [3] [nM] | remaining at 1 h, 1 µM [4] [%] | concentration at 0.5 h [5] [nM] | remaining at 1 h, 1 µM [6] [%] | Papp B→A at 2 h [7] [×10⁻⁶ cm/s] | Papp A→B at 2 h [8] [×10⁻⁶ cm/s] | IC50 (Activin receptor type-1 [9]) [nM] | concentration at 2 h [10] [nM] | concentration at 4 h [11] [nM] | IC50 (Activin receptor type-1 [12]) [nM] | pKa [13] | concentration at 1 h [14] [nM] | concentration at 6 h [15] [nM] | concentration at 24 h [16] [nM] | concentration at 2 h [17] [nM] | further results |
| --- | --- | --- | --- | --- | --- | --- | --- | --- | --- | --- | --- | --- | --- | --- | --- | --- | --- | --- |
| COc1cc(-c2cncc3c2CN(C)Cc2cc(N4CCN(C)CC4)ccc2-3)cc(OC)c1OC | 75.6 | 43 | 277 | 65 | 134 | 58.3 | 2.5 | 1.5 | 7 | 75 | 3250 | 18 | 8.12 | 254 | 300 | 17 | 4130 | – |
| COc1cc(-c2cncc3c2oc2cc(N4CCN(C)CC4)ccc23)cc(OC)c1OC | – | – | – | 9.5 | – | 37.4 | 2.5 | 4 | 609 | – | – | > 10000 | – | – | – | – | – | – |
| COc1cc(-c2cncc3c2CN(C)Cc2cc(N4CCNCC4)ccc2-3)cc(OC)c1OC | – | – | 523 | 98.6 | 323 | 73.2 | 4.2 | 0.8 | 3 | – | – | 11 | – | 466 | 1260 | 336 | – | inhibition [18]: Active; inhibition [19]: Active; inhibition [20]: Active; inhibition [21]: Active; inhibition [22]: Active; inhibition [23]: Active; inhibition [24]: Active |
| COc1cc(-c2cncc3c2COCc2cc(N4CCNCC4)ccc2-3)cc(OC)c1OC | – | – | – | 75.7 | – | 62.3 | 9.4 | 4.2 | 2 | – | – | 5 | – | – | – | – | – | – |
| COc1cc(-c2cncc3c2CCOc2cc(N4CCN(C)CC4)ccc2-3)cc(OC)c1OC | 3.7 | 393 | 3530 | 10.3 | 3650 | 21.2 | 11.5 | 13.9 | 2 | 980 | 1470 | 15 | 8.54 | 5050 | 2230 | – | 2410 | – |
| COc1cc(-c2cncc3c2COCc2cc(N4CCN(C)CC4)ccc2-3)cc(OC)c1OC | – | – | – | 4.3 | – | 29.7 | 13.6 | 16.5 | 3 | – | – | 7 | – | – | – | – | – | – |
| COc1cc(-c2cncc3c2CCOc2cc(N4CCNCC4)ccc2-3)cc(OC)c1OC | – | – | 1120 | 70.9 | 729 | 66.5 | 11.6 | 5.3 | 2 | – | – | 6 | – | 1070 | 1890 | 63 | – | – |
| COc1cc(-c2cncc3c2COc2cc(N4CCN(C)CC4)ccc2-3)cc(OC)c1OC | – | – | – | 0.9 | – | 34.8 | 9 | 8.3 | 13 | – | – | 45 | – | – | – | – | – | – |
| COc1cc(-c2cncc(-c3ccc(N4CCNCC4)cc3)c2C)cc(OC)c1OC | 0.3 | 2680 | 7490 | – | 3020 | – | – | – | – | 5250 | 888 | – | 8.6 | 4280 | 13400 | 1540 | 2320 | inhibition [25]: 100%; inhibition [26]: 100% |
